Experimental data from different studies.
Each line is one published result; the experiments were not run side by side.
Target: Mitogen-activated protein kinase 14 (MAPK14, Homo sapiens, UniProt Q16539)

SMILES | assay | setting | quantity | result
C#Cc1n[nH]c2c(-c3cn(C(C)c4ccccn4)c(=O)[nH]c3=O)cc(F)cc12 (stereo not shown) | enzyme activity, inhibitor | 1 µM | inhibition | -4.4%
COc1ncccc1-c1cnn2ccc(N3CCN(C(=O)OC(C)C)CC3)nc12 | binding, competition with immobilised ligand | 1 µM | remaining binding | 94%
CC(C)(C)c1cc(C=C(C#N)C#N)cc(Br)c1O | enzyme activity, inhibitor | 0.5 µM | remaining activity | 98.3%
COc1cc(Cl)c(C(=O)N[C@@H](CN[C@H]2CC[C@@H](N)CC2)Cc2ccc(C#N)cc2)cc1-c1ccc(CN[C@H](C)c2ccc(C)cc2)o1 | enzyme activity, inhibitor | 1 µM | remaining activity | 107%
O=C(Nc1cccnn1)N1CCN([C@@H]2CCOc3cc(C(F)(F)F)ccc32)CC1 | enzyme activity, inhibitor | 20 µM | inhibition | -20%
Cc1ncc(C)n2nc(/C=C/c3nc(N4CCCC4)cc(N4CCOCC4)n3)nc12 | enzyme activity, inhibitor | 10 µM | inhibition | 0%
N#CC1(c2ccccn2)CCN(Cc2cc(C(=O)O)c(=O)n3ccccc23)CC1 | cell-free assay, competition with immobilised ligand | 1 µM | remaining binding | 100%
Cc1nn(C)cc1-c1nc2c(N3CCN(Cc4ccc(Cl)cc4)CC3)c(Cl)cnc2[nH]1 | binding, competition with immobilised ligand | 1 µM | remaining binding | 71%
O=c1[nH]c2ccccc2n1C1CCN(Cc2ccc(-c3[nH]c4cc5ncnc5cc4nc3-c3ccccc3)cc2)CC1 | cell-free assay | 0.5 µM | remaining signal | 99.7%
Cn1cncc1[C@@](O)(COc1ccc(C#N)cc1-c1ccc(OC(F)(F)F)cc1)c1ccc(C#N)cc1 | cell-free assay, competition with immobilised ligand | 1 µM | remaining binding | 100%
